Columns and labels:
Bacillus subtilis = test: Minimum inhibitory concentration of salt was tested against Bacillus subtilis at 0.1 M NaH2PO4 adjusted to pH 7.0; format: functional
Pseudomonas aeruginosa [1] = test: Minimum inhibitory concentration of salt was tested against Pseudomonas aeruginosa at 0.1 M NaH2PO4 adjusted to pH 7.0; format: functional
Pseudomonas aeruginosa [2] = test: Sterilization time for contact germicidal efficiency (CGE) of salt was tested against at Pseudomonas aeruginosa at pH 7.0, concentration 1026 ppm; format: functional
Pseudomonas aeruginosa [3] = test: Sterilization time for contact germicidal efficiency (CGE) of salt was tested against at Pseudomonas aeruginosa at pH 8.0, concentration 1008 ppm; format: functional
Pseudomonas aeruginosa [4] = test: Sterilization time for contact germicidal efficiency (CGE) of salt was tested against at Pseudomonas aeruginosa at pH 6.0, concentration 1009 ppm; format: functional
Staphylococcus aureus [5] = test: Sterilization time for contact germicidal efficiency (CGE) of salt was tested against Staphylococcus aureus at pH 7.0, concentration 1026 ppm; format: functional
Streptococcus pyogenes [6] = test: Minimum inhibitory concentration of salt was tested against Streptococcus pyogenes aureus at 0.1 M NaH2PO4 adjusted to pH 7.0; format: functional
Streptococcus pyogenes [7] = test: Sterilization time for contact germicidal efficiency (CGE) of salt was tested against at Streptococcus pyogenes at pH 6.0, concentration 1009 ppm; format: functional
Staphylococcus aureus [8] = test: Minimum inhibitory concentration of salt was tested against Staphylococcus aureus aureus at 0.1 M NaH2PO4 adjusted to pH 7.0; format: functional
Summary of the method: (§1)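 Bacteria grown 18-20 h at 37 °C in tryptose phosphate broth, adjusted to OD650 0.01, then diluted into double-strength medium to about 2 × 10^5 viable organisms/mL. Compound in 0.1 M NaH2PO4 pH 7.0 was serially twofold diluted into sterile water and added 1:1 to the cultures. MIC read after 18-20 h at 37 °C, with viability, sterility and buffer controls.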

Staphylococcus aureus [9] = test: Sterilization time for contact germicidal efficiency (CGE) of salt was tested against at Staphylococcus aureus at pH 7.0, concentration 1026 ppm; format: functional
Staphylococcus aureus [10] = test: Sterilization time for contact germicidal efficiency (CGE) of salt was tested against at Staphylococcus aureus at pH 8.0, concentration 1008 ppm; format: functional
Streptococcus pyogenes [11] = test: Sterilization time for contact germicidal efficiency (CGE) of salt was tested against at Streptococcus pyogenes at pH 8.0, concentration 1008 ppm; format: functional
Staphylococcus aureus [12] = test: Sterilization time for contact germicidal efficiency (CGE) of salt was tested against at Staphylococcus aureus at pH 6.0, concentration 1009 ppm; format: functional
Streptococcus pyogenes [13] = test: Sterilization time for contact germicidal efficiency (CGE) of salt was tested against at Streptococcus pyogenes at pH 7.0, concentration 1026 ppm; format: functional
Salmonella typhimurium [14] = test: (§2) Minimum inhibitory concentration of salt was tested against Salmonella Typhimurium […] at 0.1 M NaH2PO4 adjusted to pH 7.0; format: functional; conditions: Salmonella enterica
Pseudomonas aeruginosa [15] = test: Sterilization time for contact germicidal efficiency (CGE) of salt was tested against at Pseudomonas aeruginosa at pH 7.0, concentration 896.0 ppm; format: functional
Summary of the method: (§3)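 Test solutions of the quaternary salt in buffer stood 30 min at room temperature. 0.2 mL of overnight broth culture was added to 5 mL of solution. Inocula: S. aureus ATCC 6538 6-8 × 10^6 cfu/mL, P. aeruginosa ATCC 9027 12-13 × 10^6/mL, S. pyogenes ATCC 19615 5 × 10^6 cfu/mL. At 0.5-30 min intervals a loop was subcultured into nutrient broth and incubated 7 days at 37 °C. Sterilization time is the first interval giving no growth.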

Pseudomonas aeruginosa [16] = test: Sterilization time for contact germicidal efficiency (CGE) of salt was tested against at Pseudomonas aeruginosa at pH 8.0, concentration 1013 ppm; format: functional
Summary of the method: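 Pseudomonas aeruginosa ATCC 9027 overnight broth culture (12-13 × 10^6 organisms/mL); 0.2 mL added to 5 mL buffered salt solution held 30 min at room temperature. At intervals from 0.5 to 30 min, a 3-mm loop was subcultured into nutrient broth and incubated at 37 °C for 7 days. Sterilization time is the shortest interval whose subculture gave no growth.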

Pseudomonas aeruginosa [17] = test: Sterilization time for contact germicidal efficiency (CGE) of salt was tested against at Pseudomonas aeruginosa at pH 6.0, concentration 1016 ppm; format: functional; summary of the method: as §3
Pseudomonas aeruginosa [18] = test: Sterilization time for contact germicidal efficiency (CGE) of salt was tested against at Pseudomonas aeruginosa at pH 7.0, concentration 1010 ppm; format: functional; summary of the method: as §3
Pseudomonas aeruginosa [19] = test: Sterilization time for contact germicidal efficiency (CGE) of salt was tested against at Pseudomonas aeruginosa at pH 7.0, concentration 1010.9 ppm; format: functional; summary of the method: as §3
Staphylococcus aureus [20] = test: Sterilization time for contact germicidal efficiency (CGE) of salt was tested against Staphylococcus aureus at pH 7.0, concentration 1010.9 ppm; format: functional; summary of the method: as §3
Streptococcus pyogenes [21] = test: Sterilization time for contact germicidal efficiency (CGE) of salt was tested against at Streptococcus pyogenes at pH 6.0, concentration 1016 ppm; format: functional
Summary of the method: (§4)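 Streptococcus pyogenes ATCC 19615 overnight culture, 5 × 10^6 cfu/mL; 0.2 mL into 5 mL test solution of salt in buffer, left 30 min at room temperature beforehand. At timed intervals (0.5 to 30 min), a 3-mm loop was transferred to sterile nutrient broth and incubated at 37 °C for 7 days. Sterilization time is the shortest interval without growth; buffer-only and viability controls were run.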

Streptococcus pyogenes [22] = test: Sterilization time for contact germicidal efficiency (CGE) of salt was tested against at Streptococcus pyogenes at pH 7.0, concentration 1010 ppm; format: functional; summary of the method: as §4
Streptococcus pyogenes [23] = test: Sterilization time for contact germicidal efficiency (CGE) of salt was tested against at Streptococcus pyogenes at pH 7.0, concentration 1010.9 ppm; format: functional; summary of the method: as §4
Staphylococcus aureus [24] = test: Sterilization time for contact germicidal efficiency (CGE) of salt was tested against Staphylococcus aureus at pH 7.0, concentration 896.0 ppm; format: functional; summary of the method: as §3
Staphylococcus aureus [25] = test: Sterilization time for contact germicidal efficiency (CGE) of salt was tested against at Staphylococcus aureus at pH 7.0, concentration 1010 ppm; format: functional
Summary of the method: (§5)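 Staphylococcus aureus ATCC 6538, overnight broth culture at 6-8 × 10^6 cfu/mL; 0.2 mL inoculated into 5 mL of buffered quaternary salt solution pre-held 30 min at room temperature. Loop subcultures (3 mm) taken at 0.5-30 min intervals into nutrient broth, incubated at 37 °C for 7 days and read daily. The endpoint is the earliest time giving a growth-free subculture.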

Staphylococcus aureus [26] = test: Sterilization time for contact germicidal efficiency (CGE) of salt was tested against at Staphylococcus aureus at pH 8.0, concentration 1013 ppm; format: functional; summary of the method: as §5
Streptococcus pyogenes [27] = test: Sterilization time for contact germicidal efficiency (CGE) of salt was tested against at Streptococcus pyogenes at pH 7.0, concentration 896.0 ppm; format: functional; summary of the method: as §4
Streptococcus pyogenes [28] = test: Sterilization time for contact germicidal efficiency (CGE) of salt was tested against at Streptococcus pyogenes at pH 8.0, concentration 1013 ppm; format: functional; summary of the method: as §4
Staphylococcus aureus [29] = test: Sterilization time for contact germicidal efficiency (CGE) of salt was tested against at Staphylococcus aureus at pH 6.0, concentration 1016 ppm; format: functional; summary of the method: as §5
[30] = Toxicity of the salt was tested on white swiss male mice after intraperitoneal administration; format: organism-based; conditions: mouse, in vivo, ip
Summary of the method: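 Male White Swiss mice (MCR-ICR), 20-23 g, 10-20 per dose. Salt given in isotonic NaCl, pH 7.0 (adjusted with sodium bicarbonate). LD50 with confidence limits was calculated by Litchfield–Wilcoxon.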

[31] = Toxicity of the salt was tested on white swiss male mice after oral administration; format: organism-based; conditions: mouse, in vivo
Summary of the method: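 Male White Swiss mice (MCR-ICR), 20-23 g, 10-20 per dose, dosed orally. At higher doses the salt was given in 0.8% NaCl brought to pH 5.84 with sodium bicarbonate. LD50 was calculated by Litchfield–Wilcoxon.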

Pseudomonas aeruginosa [32] = test: Sterilization time for contact germicidal efficiency (CGE) of salt was tested against at Pseudomonas aeruginosa at pH 7.0, concentration 1038.7 ppm; format: functional
Pseudomonas aeruginosa [33] = test: Sterilization time for contact germicidal efficiency (CGE) of salt was tested against at Pseudomonas aeruginosa at pH 7.0, concentration 1039 ppm; format: functional
Pseudomonas aeruginosa [34] = test: Sterilization time for contact germicidal efficiency (CGE) of salt was tested against at Pseudomonas aeruginosa at pH 7.0, concentration 936.0 ppm; format: functional
Pseudomonas aeruginosa [35] = test: Sterilization time for contact germicidal efficiency (CGE) of salt was tested against at Pseudomonas aeruginosa at pH 6.0, concentration 1018 ppm; format: functional
Pseudomonas aeruginosa [36] = test: Sterilization time for contact germicidal efficiency (CGE) of salt was tested against at Pseudomonas aeruginosa at pH 8.0, concentration 1018 ppm; format: functional
Staphylococcus aureus [37] = test: Sterilization time for contact germicidal efficiency (CGE) of salt was tested against Staphylococcus aureus at pH 7.0, concentration 1038.7 ppm; format: functional
Streptococcus pyogenes [38] = test: Sterilization time for contact germicidal efficiency (CGE) of salt was tested against at Streptococcus pyogenes at pH 6.0, concentration 1018 ppm; format: functional
Staphylococcus aureus [39] = test: Sterilization time for contact germicidal efficiency (CGE) of salt was tested against Staphylococcus aureus at pH 7.0, concentration 936.0 ppm; format: functional
Streptococcus pyogenes [40] = test: Sterilization time for contact germicidal efficiency (CGE) of salt was tested against at Streptococcus pyogenes at pH 7.0, concentration 1038.7 ppm; format: functional
Streptococcus pyogenes [41] = test: Sterilization time for contact germicidal efficiency (CGE) of salt was tested against at Streptococcus pyogenes at pH 7.0, concentration 1039 ppm; format: functional
Staphylococcus aureus [42] = test: Sterilization time for contact germicidal efficiency (CGE) of salt was tested against at Staphylococcus aureus at pH 6.0, concentration 1018 ppm; format: functional
Staphylococcus aureus [43] = test: Sterilization time for contact germicidal efficiency (CGE) of salt was tested against at Staphylococcus aureus at pH 7.0, concentration 1039 ppm; format: functional
Staphylococcus aureus [44] = test: Sterilization time for contact germicidal efficiency (CGE) of salt was tested against at Staphylococcus aureus at pH 8.0, concentration 1018 ppm; format: functional
Streptococcus pyogenes [45] = test: Sterilization time for contact germicidal efficiency (CGE) of salt was tested against at Streptococcus pyogenes at pH 7.0, concentration 936.0 ppm; format: functional
Streptococcus pyogenes [46] = test: Sterilization time for contact germicidal efficiency (CGE) of salt was tested against at Streptococcus pyogenes at pH 8.0, concentration 1018 ppm; format: functional
Pseudomonas aeruginosa [47] = test: Sterilization time for contact germicidal efficiency (CGE) of salt was tested against at Pseudomonas aeruginosa at pH 7.0, concentration 1035.9 ppm; format: functional; summary of the method: as §3
Staphylococcus aureus [48] = test: Sterilization time for contact germicidal efficiency (CGE) of salt was tested against Staphylococcus aureus at pH 7.0, concentration 1035.9 ppm; format: functional; summary of the method: as §3
Streptococcus pyogenes [49] = test: Sterilization time for contact germicidal efficiency (CGE) of salt was tested against at Streptococcus pyogenes at pH 7.0, concentration 1035.9 ppm; format: functional; summary of the method: as §4
Salmonella typhimurium [50] = test: as §2; format: functional; conditions: Salmonella enterica; summary of the method: as §1; remark: listed apart in the source

CCCCCCCCCCCC(=O)OC[N+]12CCN(CC1)CC2.[Cl-]
MIC (Bacillus subtilis): 32.8 µg/mL
MIC (Pseudomonas aeruginosa [1]): 1050 µg/mL
Time (Pseudomonas aeruginosa [2]): 3 min
Time (Pseudomonas aeruginosa [3]): 4 min
Time (Pseudomonas aeruginosa [4]): 0.5 min
Time (Staphylococcus aureus [5]): 0.5 min
MIC (Streptococcus pyogenes [6]): 32.8 µg/mL
Time (Streptococcus pyogenes [7]): 0.5 min
MIC (Staphylococcus aureus [8]): 65.5 µg/mL
Time (Staphylococcus aureus [9]): 0.5 min
Time (Staphylococcus aureus [10]): 0.5 min
Time (Streptococcus pyogenes [11]): 3 min
Time (Staphylococcus aureus [12]): 7 min
Time (Streptococcus pyogenes [13]): 0.5 min
MIC (Salmonella typhimurium [14]): 524 µg/mL

CCCCCCCCCCCC(=O)OC[n+]1ccccc1.[Cl-]
MIC (Pseudomonas aeruginosa [1]): 512 µg/mL
Time (Pseudomonas aeruginosa [15]): 0.5 min
Time (Pseudomonas aeruginosa [16]): 2 min
Time (Pseudomonas aeruginosa [17]): 0.5 min
Time (Pseudomonas aeruginosa [18]): 0.5 min
Time (Pseudomonas aeruginosa [19]): 0.5 min
Time (Staphylococcus aureus [20]): 0.5 min
Time (Streptococcus pyogenes [21]): 0.5 min
Time (Streptococcus pyogenes [22]): 0.5 min
Time (Streptococcus pyogenes [23]): 0.5 min
Time (Staphylococcus aureus [24]): 0.5 min
Time (Staphylococcus aureus [25]): 0.5 min
Time (Staphylococcus aureus [26]): 0.5 min
Time (Streptococcus pyogenes [27]): 0.5 min
Time (Streptococcus pyogenes [28]): 7 min
Time (Staphylococcus aureus [29]): 1 min

CCCCCCCCCCCCCCCC[n+]1ccccc1.[Cl-]
LD50 [30]: 10 mg/kg
LD50 [31]: 108 mg/kg
Time (Pseudomonas aeruginosa [32]): 0.5 min
Time (Pseudomonas aeruginosa [33]): 0.5 min
Time (Pseudomonas aeruginosa [34]): 0.5 min
Time (Pseudomonas aeruginosa [35]): 0.5 min
Time (Pseudomonas aeruginosa [36]): 0.5 min
Time (Staphylococcus aureus [37]): 0.5 min
Time (Streptococcus pyogenes [38]): 0.5 min
Time (Staphylococcus aureus [39]): 0.5 min
Time (Streptococcus pyogenes [40]): 0.5 min
Time (Streptococcus pyogenes [41]): 0.5 min
Time (Staphylococcus aureus [42]): 0.5 min
Time (Staphylococcus aureus [43]): 0.5 min
Time (Staphylococcus aureus [44]): 0.5 min
Time (Streptococcus pyogenes [45]): 0.5 min
Time (Streptococcus pyogenes [46]): 0.5 min

CCCCCCCC(=O)OC[n+]1ccccc1.[Cl-]
Time (Pseudomonas aeruginosa [47]): >30 min
Time (Staphylococcus aureus [48]): >30 min
Time (Streptococcus pyogenes [49]): >30 min
MIC (Salmonella typhimurium [50]): 1060 µg/mL

Reference: ChEMBL document CHEMBL1121429, “Soft drugs. 1. Labile quaternary ammonium salts as soft antimicrobials” (J Med Chem, 1980)
